Bioassay records from PubChem BioAssay.
TNF death inh: blocks TNF-alpha induced death of Jurkat FADD-/- cells; Jurkat FADD-/- TNF necroptosis rescue, ATP luminescence, 24 h; 0 = TNF only, 100 = no-TNF cells; activation (protection from cell death), % at 10 µM; 0.068% of 220,000 active;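 active = activation, meaning protection from cell death, of at least 50% relative to plate controls; inactive = activation below 50%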;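 note: necroptosis triggered by 40 ng/mL TNF-alpha added together with compound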
S1P4 antag: antagonists of human S1P4 receptor. S1P4-expressing cells, antagonist mode, reporter read-out. inhibition, % at 4.98 µM. 0.26% of 220,000 active; in the data active = inhibition above about 29%
Target sequence (O95977 whole entry, looked up): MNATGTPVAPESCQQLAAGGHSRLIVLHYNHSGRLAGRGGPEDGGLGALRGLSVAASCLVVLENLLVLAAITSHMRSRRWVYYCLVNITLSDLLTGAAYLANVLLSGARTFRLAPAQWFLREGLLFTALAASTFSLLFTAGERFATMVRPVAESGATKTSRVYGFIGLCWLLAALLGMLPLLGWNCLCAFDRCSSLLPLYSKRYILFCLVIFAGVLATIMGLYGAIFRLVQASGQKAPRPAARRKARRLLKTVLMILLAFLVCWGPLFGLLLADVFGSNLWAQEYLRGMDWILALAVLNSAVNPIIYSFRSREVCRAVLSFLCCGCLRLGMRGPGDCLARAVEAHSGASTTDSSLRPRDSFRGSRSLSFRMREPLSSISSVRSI
Tb hexokinase: T. brucei hexokinase 1 inhibition. recombinant TbHK1, G6PDH-coupled NADH A340. inhibition, % at 10 µM. 0.11% of 220,000 active;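 active = inhibition of 50% or more in the single-dose primary screen; inactive = inhibition below 50%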
zVAD death inh: L929 zVAD cell death inhibition; L929 zVAD necroptosis rescue, ATP luminescence, 24 h; with zVAD 60 µM; viability rescue, % at 10 µM; 0.38% of 220,000 active; AID 1377;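 active = activation, scaled between plate controls, above about 75%, limit read from the data; inactive = activation under that limit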
S1P4 agonist: human S1P4 receptor agonism; S1P4-expressing cell line, agonist reporter assay; activation, % at 4.98 µM; 0.35% of 220,000 active; AID 1509; in the data active = activation above about 11%
Dynein transport: blocks dynein driven cargo transport along microtubules; z-score, hits read low; 0.47% of 220,000 active; 3617.4 mouse cells, GR-EGFP nuclear translocation imaging; test concentration mostly 20 µM; stimulated with dexamethasone, 1 µM; hits give low values;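 active = plate z-score of nuclear minus cytoplasmic receptor signal below a set negative limit, without overly bright fluorescence or cell loss, cut at about -3.5 in these data, passing the limit was not always enough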;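 note: z-score of nuclear minus cytoplasmic ring GR-EGFP intensity difference per well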
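medium = tetracycline-free induction medium containing charcoal-stripped FBS | also added = 1.0 µM final dexamethasone stimulus | schedule = 48 h induction, 1 h compound, 30 min dex at 37 °C | technique = fixed, Hoechst-stained cells imaged at 10x for EGFP | measure = GR-EGFP nuclear translocation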
S1P4 agonist cf: human S1P4 agonism, confirmation; S1P4 agonist cell-based reporter assay; shares compounds with S1P4 agonist; 7% of 740 active; activation, % at 4.98 µM; in the data active = activation above about 12%
S1P1 ag: activates human S1P1, counter-screen for S1P4 agonists | shares compounds with S1P4 agonist | S1P1 agonist cell-based assay, activation | activation, % at 4.98 µM | 4% of 740 active; in the data active = activation above about 21%
Large screens that a line does not name were inactive (follow-up assays come after a bar, where shown). A selection: hits, their analogues and other compounds. The true share with any hit is near 1.5%.

Cc1ccc(-c2nc3ncccn3c2Nc2ccc3c(c2)OCO3)o1	none
COc1ccc(-c2nc3c(-c4ccc(Cl)cc4)cnn3cc2C)cc1F	none
CN(C)CCCNS(=O)(=O)c1cc(Cl)ccc1Cl	none
COC(=O)c1ccsc1-n1cc(C#N)c(=O)n(C)c1=O	none
CC(=O)Nc1ccc(S(=O)(=O)Oc2ccc(C(=S)N3CCCCC3)cc2)cc1	S1P4 agonist 29 | S1P4 agonist cf inactive | S1P1 ag inactive
O=C(N/N=C\c1ccc(O)c([N+](=O)[O-])c1)c1ccccc1-n1cccc1	S1P4 agonist 16 | S1P4 agonist cf inactive | S1P1 ag inactive
Oc1ccc(-n2cnnn2)cc1	S1P4 agonist 30.4 | S1P4 agonist cf inactive | S1P1 ag inactive
CCc1ccc2nc3sc(C(=O)N4CCc5ccccc54)c(N)c3cc2c1	none
O=C(C1CCCC1)N1CCN=C1SCc1cccc([N+](=O)[O-])c1	none
CCc1nc(N)c(C#N)c(-c2cccc3ccccc23)c1C	S1P4 agonist 16 | S1P4 agonist cf inactive | S1P1 ag inactive
Nc1nc(Nc2cccc(Cl)c2)n[nH]1	none
O=C(O)c1ccc(Br)cn1	S1P4 agonist 27.4 | S1P4 agonist cf inactive | S1P1 ag inactive
NC1=NC(=O)C2(COC(c3cccnc3)OC2)S1 (configuration not stated)	none
Cc1ccc(NC(=O)C2CCCN(C(=O)c3ccc(Cl)cc3)C2)c(C)c1 (configuration not stated)	none
CC(=O)Nc1nn(C)c2nc(C)cc(C)c12	S1P4 agonist 27.7 | S1P4 agonist cf inactive | S1P1 ag inactive
COc1ccc(C2NC(=O)C(C#N)=C(S)N2c2cccc(C)c2)cc1OC (configuration not stated)	S1P4 agonist 15.3 | S1P4 agonist cf inactive | S1P1 ag inactive
CCOC(=O)c1c(NC(C)=O)sc2c(O)c(Br)cc(Br)c12	S1P4 agonist 62 | S1P4 agonist cf inactive | S1P1 ag inactive
O=C(CCC1CCCN(C(=O)CCCc2ccccc2)C1)N1CCN(c2ccccn2)CC1 (configuration not stated)	none
CCOC(=O)c1ccc2c(c1)C(=O)N(C1CCCCC1)C2=O	S1P4 agonist 25 | S1P4 agonist cf inactive | S1P1 ag inactive
CCc1nnc(NC(=O)c2ccc(Cl)c(S(=O)(=O)N3CCc4ccccc4C3)c2)s1	S1P4 agonist 19.9 | S1P4 agonist cf inactive | S1P1 ag inactive
c1ccc(CCNc2nc(-c3ccccn3)nc3ccccc23)cc1	none
O=S(=O)(Nc1ccc(N2CCOCC2)cc1)c1cccs1	none
COc1ccc(CCC(=O)N2CCCSC2=Nc2ccc(C(C)=O)cc2)cc1	S1P4 agonist 23 | S1P4 agonist cf inactive | S1P1 ag inactive
O=C(Cc1ncc(C(F)(F)F)cc1Cl)NCCc1ccccn1	S1P4 agonist 13.0 | S1P4 agonist cf inactive | S1P1 ag inactive
O=c1[nH]c2ccc(S(=O)(=O)N3CCN(c4ccc(F)cc4)CC3)cc2o1	none
COc1ccc(Nc2ncnc3scc(-c4ccc(OC)cc4)c23)cc1	none
CC(C)CC(=O)NS(=O)(=O)c1ccc(NS(C)(=O)=O)cc1	S1P4 agonist 16.6 | S1P4 agonist cf inactive | S1P1 ag inactive
CS(=O)(=O)N1CCc2cc(C(=O)N3CCOCC3)ccc21	S1P4 agonist 27 | S1P4 agonist cf inactive | S1P1 ag inactive
Cc1cc(C(=O)CN2C(=O)C(=O)N(Cc3ccccc3)C2=O)c(C)n1-c1ccccc1F	S1P4 agonist 13.0 | S1P4 agonist cf inactive | S1P1 ag inactive
O=C(Nc1cccnc1)c1cn(-c2ccccc2)nc1-c1cccs1	none
O=C(CCCC(=O)NCC1CCCO1)NCC1CCCO1 (configuration not stated)	S1P4 agonist 39 | S1P4 agonist cf inactive | S1P1 ag inactive
COc1ccc(-[n+]2c(C)cc(/C=C3\Sc4ccccc4N3C)cc2C)cc1	none
Cc1ccc(/C=C/C(=O)NCc2ccc(S(N)(=O)=O)cc2)o1	S1P4 agonist 12 | S1P4 agonist cf inactive | S1P1 ag inactive
Cc1cccc(NC(=O)Nc2cccc(F)c2)n1	none
Nc1ccc2oc(C3CCCCC3)nc2c1	none
CCOc1ccc2nc(C)cc(Nc3cccc([N+](=O)[O-])c3)c2c1	none
O=C(COC(=O)c1c2c(nc3ccccc13)CCN(Cc1ccccc1)C2)Nc1c(F)cccc1F	S1P4 agonist 58 | S1P4 agonist cf inactive | S1P1 ag inactive
O=C(O)c1ccccc1C(=O)Nc1ccccn1	none
Cc1nccc2[nH]c(=O)c(C(=O)NC(C)CCc3ccccc3)cc12 (configuration not stated)	S1P4 agonist 24.1 | S1P4 agonist cf inactive | S1P1 ag inactive
COc1ccc(CCC(=O)N2CCN(C3CCCCC3)CC2)cc1	none
O=C(c1cccc(F)c1)N1CCN(S(=O)(=O)Cc2ccccc2)CC1	none
O=C(NCC1CC1)c1onc(CSc2ccncc2)c1C(=O)NCC1CC1	none (no result: S1P4 antag, S1P4 agonist)
CCCn1c(SCC(=O)NCC2CCCO2)nc2c1c(=O)n(C)c(=O)n2C (configuration not stated)	S1P4 agonist 34 | S1P4 agonist cf inactive | S1P1 ag inactive
CC1CCN(C(=O)C2CCN(C(=O)c3cc4sccc4n3Cc3ccc(F)cc3)CC2)CC1	none
COc1ccc(C2NC(=O)C(C#N)=C(S)N2c2ccc(C)cc2)cc1OC (configuration not stated)	none
COc1cc(CNCCO)cc(Cl)c1OCc1ccccc1Cl	S1P4 agonist 11.1 | S1P4 agonist cf inactive | S1P1 ag inactive
COc1ccc(CCN2C(=O)CC(NCc3ccc4c(c3)OCO4)C2=O)cc1OC (configuration not stated)	S1P4 agonist 18.9 | S1P4 agonist cf inactive | S1P1 ag inactive
COc1ccc(O)c(C(=O)C2c3ccccc3C(=O)N2c2ccc(C)cc2)c1 (configuration not stated)	none
Cc1ccc(CNC(=O)C2CN(S(C)(=O)=O)c3cc(Cl)ccc3O2)cc1 (configuration not stated)	S1P4 agonist 63 | S1P4 agonist cf inactive | S1P1 ag inactive
Cc1cc(C)n(CCC(=O)N=Nc2c(O)[nH]c3ccccc23)n1	none
